# Experimental data from ChEMBL document CHEMBL1138206, “Lead compounds for antimalarial chemotherapy: purine base analogs discriminate between human and P. falciparum 6-oxopurine phosphoribosyltransferases” (J Med Chem, 2006).
# Calls of active or inactive are those of the source. The calls are words filed in the database; no cut-off is given here.
# B1: Hypoxanthine-guanine phosphoribosyltransferase (Homo sapiens), P00492 (protein)
# chain: MATRSPGVVISDDEPGYDLDLFCIPNHYAEDLERVFIPHGLIMDRTERLARDVMKEMGGHHIVALCVLKGGYKFFADLLDYIKALNRNSDRSIPMTVDFIRLKSYCNDQSTGDIKVIGGDDLSTLTGKNVLIVEDIIDTGKTMQTLLSLVRQYNPKMVKVASLLVKRTPRSVGYKPDFVGFEIPDKFVVGYALDYNEYFRDLNHVCVISETGKAKYKA
# How the values were obtained:
# [1] = Inhibition of Plasmodium falciparum HGXPRT at pH 7.4
# [2] = test system: Plasmodium falciparum; test: Antiplasmodial activity against Plasmodium falciparum 3D7; assay type: functional, organism-based
# Method in brief: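 P. falciparum 3D7 kept in erythrocyte culture. Triplicate cultures exposed to a range of purine base concentrations for 48 h, without radiolabel. Giemsa-stained blood smears examined by light microscopy to determine parasitemia. IC50 taken as the inhibition of growth, from counts of viable parasites.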
# [3] = test system: Plasmodium falciparum; test: Inhibition of [3H]hypoxanthine uptake in Plasmodium falciparum 3D7; assay type: functional, organism-based; settings: 3D7, 48 h
# [4] = test system: Plasmodium falciparum
# [5] = test system: Plasmodium falciparum; remark: listed apart in the source
# [6] = test system: Plasmodium falciparum; test: Antimalarial activity against Plasmodium falciparum 3D7 at 130 uM; assay type: functional, organism-based
# [7] = test system: Plasmodium falciparum; test: Inhibition of [3H]hypoxanthine uptake into Plasmodium falciparum 3D7 at 130 uM; assay type: functional, organism-based
# [8] = test system: Plasmodium falciparum; test: Inhibition of [3H]hypoxanthine uptake into Plasmodium falciparum 3D7 at 120 uM; assay type: functional, organism-based
# [9] = test system: Plasmodium falciparum; test: Antimalarial activity against Plasmodium falciparum 3D7 at 120 uM; assay type: functional, organism-based
# [10] = test system: Plasmodium falciparum; test: Antimalarial activity against Plasmodium falciparum 3D7 at 125 uM; assay type: functional, organism-based
# [11] = test system: Plasmodium falciparum; test: Inhibition of [3H]hypoxanthine uptake into Plasmodium falciparum 3D7 at 125 uM; assay type: functional, organism-based
# [12] = Inhibition of Toxoplasma gondii 6 oxopurine phosphoribosyl transferase
# [13] = test system: Plasmodium falciparum; test: Antimalarial activity against Plasmodium falciparum; assay type: functional, organism-based
# Method in brief: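 P. falciparum 3D7, a laboratory-adapted isolate, was kept in erythrocyte culture. Triplicate cultures were exposed to a range of purine base concentrations with 0.5 µCi/well [3H]hypoxanthine for 48 h, and label incorporation into nucleic acids was measured. Parallel cultures without label were run for 48 h, and parasitemia was read on Giemsa-stained smears by light microscopy. IC50 was derived for each read-out.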
# [14] = test system: Plasmodium lophurae; test: Inhibition of Plasmodium lophurae 6 oxopurine phosphoribosyl transferase
# [15] = test system: Plasmodium chabaudi; test: Inhibition of Plasmodium chabaudi 6 oxopurine phosphoribosyl transferase
# [16] = test system: Sphi609; test: Inhibition of Escherichia coli Sphi609 cells expressing Plasmodium falciparum HGXPRT; assay type: functional, cell-based
# [17] = test system: Sphi609; test: Inhibition of Escherichia coli Sphi609 cells expressing human HGPRT; assay type: functional, cell-based
# [18] = substrate: Oc1ncnc2[nH]ncc12; settings: Homo sapiens
# [19] = substrate: Nc1nc2[nH]cnc2c(=O)[nH]1; settings: Homo sapiens
# [20] = substrate: Sc1ncnc2nc[nH]c12; settings: Homo sapiens
# [21] = substrate: Nc1nc2[nH]cnc2c(=S)[nH]1; settings: Homo sapiens
# [22] = substrate: O=c1[nH]cnc2nc[nH]c12; settings: Homo sapiens
# [23] = substrate: Oc1ncnc2[nH]ncc12; settings: Homo sapiens; remark: listed apart in the source
# [24] = substrate: Nc1nc(O)c2[nH]nnc2n1; settings: Homo sapiens
# [25] = substrate: Nc1nc2[nH]cnc2c(=O)[nH]1; settings: Homo sapiens; remark: listed apart in the source
# [26] = substrate: Sc1ncnc2nc[nH]c12; settings: Homo sapiens; remark: listed apart in the source
# [27] = substrate: Nc1nc2[nH]cnc2c(=S)[nH]1; settings: Homo sapiens; remark: listed apart in the source
# [28] = substrate: O=c1[nH]cnc2nc[nH]c12; settings: Homo sapiens; remark: listed apart in the source
molecule,measurement,setting,value
O=c1[nH]c(=O)c2nn[nH]c2[nH]1,Ki,[1],≥ 100 µM
O=c1[nH]cnc2[nH]nnc12,IC50,[2],38 µM
same,IC50,[3],90 µM
same,Km,[4],145 µM
same,Km,[5],25.6 µM
O=c1[nH]c(=O)c2nc[nH]c2[nH]1,Activity,[6],inactive
same,Km,[4],420 µM
same,Km,[5],189 µM
same,Activity,[7],inactive
O=c1[nH]c(=S)c2nc[nH]c2[nH]1,Activity,[8],inactive
same,Km,[5],82 µM
same,Activity,[9],inactive
O=c1[nH]c(S)nc2[nH]cnc12,Activity,[10],inactive
same,Activity,[11],inactive
Nc1nc2ncnc-2c[nH]1 [2-AMINOPURINE],Ki,[12],60 µM
Nc1nc(Cl)c2nc[nH]c2n1 [6-CHLOROGUANINE],IC50,[2],10 µM
same,IC50,[3],67 µM
same,Km,[5],176 µM
Nc1nc(O)c2[nH]nnc2n1 [8-AZAGUANINE],IC50,[2],18 µM
same,IC50,[3],6.6 µM
same,Km,[4],26.6 µM
same,Km,[5],12.6 µM
Oc1ncnc2[nH]ncc12 [ALLOPURINOL],Activity,[13],inactive
same,IC50,[3],≥ 150 µM
same,Km,[4],11.7 µM
same,Km,[5],10.5 µM
Nc1nc2[nH]cnc2c(=O)[nH]1 [GUANINE],IC50,[2],60 µM
same,IC50,[3],35.3 µM
same,Km,[4],1.4 µM
same,Km,[5],0.83 µM
O=c1[nH]cnc2nc[nH]c12 [HYPOXANTHINE],IC50,[3],4.2 µM
same,Km,[4],0.9 µM
same,Km,[5],0.07 µM
Sc1ncnc2nc[nH]c12 [MERCAPTOPURINE ANHYDROUS],Activity,[14],Active
same,Activity,[15],Active
same,Activity,[16],Active
same,IC50,[2],2 µM
same,IC50,[3],1.3 µM
same,Km,[4],1.6 µM
same,Km,[5],0.02 µM
same,Activity,[17],Active
Nc1nc2[nH]cnc2c(=S)[nH]1 [THIOGUANINE],Activity,[14],Active
same,Activity,[15],Active
same,Activity,[16],Active
same,IC50,[2],10 µM
same,IC50,[3],21.3 µM
same,Km,[4],1.9 µM
same,Km,[5],0.75 µM
same,Activity,[17],Active
B1,Km,[18],135 µM
same,Km,[19],1.9 µM
same,Km,[20],3 µM
same,Km,[21],5.9 µM
same,Km,[22],3.1 µM
same,Km,[23],47.9 µM
same,Km,[24],72 µM
same,Km,[25],1.9 µM
same,Km,[26],1.15 µM
same,Km,[27],1.7 µM
same,Km,[28],3.4 µM
